Results reported in ChEMBL document CHEMBL3124921, “Discovery of nitropyridine derivatives as potent HIV-1 non-nucleoside reverse transcriptase inhibitors via a structure-based core refining approach” (Eur J Med Chem, 2014).

Tests used:
[1] = Selectivity index, ratio of CC50 for human MT4 cells to EC50 for HIV-1 RES056 harboring reverse transcriptase K103N/Y181C double mutant infected in human MT4 cells; format: toxicity, cell-based; details: read-out: Ratio CC50/EC50
Summary of the method: (§1)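 MT-4 cells are seeded at 6 × 10⁵ cells/mL. Serial fivefold compound dilutions go into two triplicate series, one mock-infected and one virus-infected. After 5 days, viability is read by MTT reduction to formazan, with absorbance at 540 and 690 nm. EC50 comes from infected wells and CC50 from mock-infected wells. SI = CC50/EC50.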

[2] = system: Human immunodeficiency virus 1; experiment: Antiviral activity against HIV-1 RES056 harboring reverse transcriptase K103N/Y181C double mutant infected in human MT4 cells assessed as protection against virus-induced cytopathogenicity after 5 days by MTT assay; format: functional, organism-based; details: Human immunodeficiency virus 1, RES056, MT4, 120 h; summary of the method: as §1
[3] = system: Human immunodeficiency virus 1; experiment: Antiviral activity against wild type HIV-1 3B infected in human MT4 cells assessed as protection against virus-induced cytopathogenicity after 5 days by MTT assay; format: functional, organism-based; details: Human immunodeficiency virus 1, 3B, MT4, 120 h
Summary of the method: (§2)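 Compounds added at the start as 10× stocks to triplicate wells, then serially diluted fivefold. Virus stock at […] CCID50 was added to MT-4 cells resuspended at 6 × 10⁵ cells/mL. Viability was read by MTT reduction to formazan five days post-infection, with absorbance measured at 540 and 690 nm. EC50 is the concentration protecting against virus-induced cytopathicity.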

[4] = Selectivity index, ratio of CC50 for human MT4 cells to EC50 for HIV-2 ROD infected in human MT4 cells; format: toxicity, cell-based; details: read-out: Ratio CC50/EC50; summary of the method: as §1
[5] = system: Human immunodeficiency virus 2; experiment: Antiviral activity against HIV-2 ROD infected in human MT4 cells assessed as protection against virus-induced cytopathogenicity after 5 days by MTT assay; format: functional, organism-based; details: Human immunodeficiency virus 2, ISOLATE ROD, MT4, 120 h; summary of the method: as §2
[6] = Cytotoxicity against human MT4 cells assessed as growth inhibition after 5 days by MTT assay; format: cell-based
Summary of the method: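 Mock-infected MT-4 cells (6 × 10⁵ cells/mL) were run in parallel triplicate wells with serial fivefold compound dilutions added from 10× stocks and culture medium instead of virus. Viability was measured by MTT at day 5, reading absorbance at 540 and 690 nm.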

[7] = Selectivity index, ratio of CC50 for human MT4 cells to EC50 for wild type HIV-1 3B infected in human MT4 cells; format: toxicity, cell-based; details: read-out: Ratio CC50/EC50
Summary of the method: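 HIV-1 IIIB is added at 100–300 CCID50 per well to MT-4 cells seeded at 6 × 10⁵ cells/mL. Fivefold serial compound dilutions are run in triplicate, with a parallel mock-infected series for cytotoxicity. MTT viability is read at 540 and 690 nm after 5 days. SI = CC50 (mock-infected) / EC50 (infected).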

[8] = biological target: Human immunodeficiency virus type 1 reverse transcriptase (Human immunodeficiency virus 1, UniProt Q72547); experiment: Inhibition of wild type HIV-1 reverse transcriptase using […] as template/primer assessed as inhibition of biotin-dUTP incorporation after 1 hr by microtiter plate ELISA reader analysis

Row | SMILES | selectivity ratio [1] | EC50 [2] | EC50 [3] | selectivity ratio [4] | EC50 [5] | CC50 at 120 h [6] | selectivity ratio [7] | IC50 [8]
1 | Cc1ccc(Nc2cc(Oc3c(C)cc(C#N)cc3C)c([N+](=O)[O-])cn2)cc1 | < 1 | > 207 µM | > 207000 nM | < 1 | > 207 µM | 207 µM | < 1 | –
2 | Cc1cccc(C)c1Oc1cc(Nc2ccc(C#N)cc2)ncc1[N+](=O)[O-] | < 1 | > 126 µM | 580 nM | < 1 | > 126 µM | 126 µM | 214 | –
3 | Cc1cccc(C)c1Nc1cc(Nc2ccc(C#N)cc2)ncc1[N+](=O)[O-] | < 1 | > 12.8 µM | > 12800 nM | < 1 | > 12.8 µM | 12.8 µM | < 1 | –
4 | N#Cc1ccc(Nc2cc(Oc3c(Cl)cccc3Cl)c([N+](=O)[O-])cn2)cc1 | < 1 | > 27.7 µM | 620 nM | < 1 | > 27.7 µM | 27.7 µM | 44 | –
5 | Cc1cc(Cl)cc(C)c1Oc1cc(Nc2ccc(C#N)cc2)ncc1[N+](=O)[O-] | < 1 | > 11.1 µM | 160 nM | < 1 | > 11.1 µM | 11.1 µM | 70 | –
6 | N#Cc1ccc(Nc2cc(Oc3c(Br)cc(Br)cc3Br)c([N+](=O)[O-])cn2)cc1 | < 1 | > 7.49 µM | 110 nM | < 1 | > 7.49 µM | 7.49 µM | 65 | –
7 | Cc1cc(C#N)cc(C)c1Oc1cc(Nc2ccc(C#N)cc2)ncc1[N+](=O)[O-] | < 1 | > 36.1 µM | 110 nM | < 1 | > 36.1 µM | 36.1 µM | 339 | 8.5 µM
8 | N#Cc1ccc(Nc2cc(Oc3c(Cl)cc(Cl)cc3Cl)c([N+](=O)[O-])cn2)cc1 | < 1 | > 16.2 µM | 170 nM | < 1 | > 16.2 µM | 16.2 µM | 97 | –
9 | O=C1Nc2ccc(Cl)cc2[C@@](C#CC2CC2)(C(F)(F)F)O1 [EFAVIRENZ] | > 21 | 0.32 µM | 5.7 nM | – | – | > 6.34 µM | > 1110 | –
10 | COc1cccc(OC)c1Oc1cc(Nc2ccc(C#N)cc2)ncc1[N+](=O)[O-] | < 1 | > 319 µM | 4280 nM | < 1 | > 319 µM | 319 µM | 74 | –
11 | N#Cc1ccc(Nc2cc(Oc3c(Cl)cc([N+](=O)[O-])cc3Cl)c([N+](=O)[O-])cn2)cc1 | < 1 | > 26.5 µM | 16800 nM | < 1 | > 26.5 µM | 26.5 µM | 2 | –
12 | Cc1ccnc2c1NC(=O)c1cccnc1N2C1CC1 [NEVIRAPINE] | – | 4.09 µM | – | – | – | > 15 µM | – | –
13 | N#Cc1ccc(Nc2cc(Nc3c(F)cc(Br)cc3Br)c([N+](=O)[O-])cn2)cc1 | < 1 | > 149 µM | 3050 nM | < 1 | > 149 µM | 149 µM | 49 | –
14 | Cc1cc(Br)cc(C)c1Oc1cc(Nc2ccc(C#N)cc2)ncc1[N+](=O)[O-] | < 1 | > 12.3 µM | 270 nM | < 1 | > 12.3 µM | 12.3 µM | 45 | –
15 | Cc1cc(C)c(Oc2cc(Nc3ccc(C#N)cc3)ncc2[N+](=O)[O-])c(C)c1 | < 1 | > 69.9 µM | 56 nM | < 1 | > 69.9 µM | 69.9 µM | 1250 | 6.9 µM
16 | CC(C)Nc1cccnc1N1CCN(C(=O)c2cc3cc(NS(C)(=O)=O)ccc3[nH]2)CC1 [DELAVIRDINE] | < 1 | > 36.2 µM | 510 nM | – | – | > 36.2 µM | > 71 | –
17 | Cc1cc(C#N)cc(C)c1Oc1cc(Nc2ccc([N+](=O)[O-])cc2)ncc1[N+](=O)[O-] | < 1 | > 141 µM | 720 nM | < 1 | > 141 µM | 141 µM | 200 | –
18 | Cc1cc(C)c(Nc2cc(Nc3ccc(C#N)cc3)ncc2[N+](=O)[O-])c(C)c1 | < 1 | > 262 µM | 30200 nM | < 1 | > 262 µM | 262 µM | 9 | –
19 | Cc1cc(Br)c(Oc2cc(Nc3ccc(C#N)cc3)ncc2[N+](=O)[O-])c(Br)c1 | < 1 | > 23.6 µM | 34 nM | < 1 | > 23.6 µM | 23.6 µM | 691 | 10.4 µM
20 | Cc1cc(Br)c(Nc2cc(Nc3ccc(C#N)cc3)ncc2[N+](=O)[O-])c(Br)c1 | < 1 | > 167 µM | 3850 nM | < 1 | > 167 µM | 167 µM | 43 | –
21 | Cc1cn([C@H]2C[C@H](N=[N+]=[N-])[C@@H](CO)O2)c(=O)[nH]c1=O [ZIDOVUDINE] | > 5960 | 0.016 µM | – | > 7720 | 0.012 µM | > 93.5 µM | > 12500 | –
22 | N#Cc1ccc(Nc2cc(Oc3c(F)cc(F)cc3F)c([N+](=O)[O-])cn2)cc1 | < 1 | > 3.54 µM | 720 nM | < 1 | > 3.54 µM | 3.54 µM | 5 | –
